Source: ChEMBL document CHEMBL4828755, “A sulfonyl fluoride derivative inhibits EGFRL858R/T790M/C797S by covalent modification of the catalytic lysine” (Eur J Med Chem, 2021)
Activity calls are given as the source filed them. The calls are words filed in the database; no cut-off is given here.

Experiments:
[1] = target: T1, Epidermal growth factor receptor (Homo sapiens, UniProt P00533, C797S/L858R/T790M); assay: Inhibition of EGFR L858R/T790M/C797S triple mutant (unknown origin) using fluoresceine-labelled poly-GT peptide as substrate incubated for 1 hr by TR-FRET assay
BaF3 [2] = assay: Cytotoxicity against mouse BaF3 cells harboring EGFR del19/T790M/C797S triple mutant assessed as inhibition of cell proliferation measured after 72 hrs by MTS assay; type: functional, cell-based
Procedure, shortened: (§1)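 Ba/F3 cells carrying the respective EGFR triple mutant, grown in RPMI-1640 with 2 mM glutamine and 10% FBS at 37°C, 5% CO2. Seeded 20000 cells/well and treated the same day with increasing concentrations (DMSO ≤0.1% final). Viability read by MTS after 72 h, expressed as % inhibition versus untreated controls; at least three independent experiments.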

[3] = target: Tyrosine-protein kinase Lck (Homo sapiens) (UniProt P06239); assay: Inhibition of human recombinant LCK at 100 nM by Z'-LYTE assay
Chain of Tyrosine-protein kinase Lck (Homo sapiens) (P06239 2-509 limits assumed): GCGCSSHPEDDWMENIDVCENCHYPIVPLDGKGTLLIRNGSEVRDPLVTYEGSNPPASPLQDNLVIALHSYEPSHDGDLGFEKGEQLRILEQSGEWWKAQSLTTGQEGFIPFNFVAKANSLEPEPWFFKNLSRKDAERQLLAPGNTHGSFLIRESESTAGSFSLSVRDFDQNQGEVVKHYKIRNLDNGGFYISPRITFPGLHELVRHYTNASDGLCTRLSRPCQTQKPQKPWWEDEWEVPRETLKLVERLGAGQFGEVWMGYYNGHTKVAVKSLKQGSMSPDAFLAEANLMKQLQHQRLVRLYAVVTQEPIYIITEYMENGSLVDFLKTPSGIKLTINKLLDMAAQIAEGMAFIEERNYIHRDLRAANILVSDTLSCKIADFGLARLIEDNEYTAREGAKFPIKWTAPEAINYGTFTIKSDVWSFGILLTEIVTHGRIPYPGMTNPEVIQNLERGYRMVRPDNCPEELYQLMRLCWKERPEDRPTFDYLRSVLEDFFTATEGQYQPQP
Procedure, shortened: (§2)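 Z'-LYTE FRET kinase panel; phosphorylation of a reference peptide measured with ATP at each enzyme's Km. Compounds tested in 1% DMSO at 0.1 and/or 1 μM. Values are means of two independent experiments with standard deviations.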

[4] = target: Cyclin-dependent kinase 5 (Homo sapiens) (UniProt Q00535); assay: Inhibition of GST/His-tagged human full length recombinant CDK5 expressed in baculovirus expression system at 100 nM by Z'-LYTE assay; procedure, shortened: as §2
Chain of Cyclin-dependent kinase 5 (Homo sapiens) (Q00535 whole entry, looked up): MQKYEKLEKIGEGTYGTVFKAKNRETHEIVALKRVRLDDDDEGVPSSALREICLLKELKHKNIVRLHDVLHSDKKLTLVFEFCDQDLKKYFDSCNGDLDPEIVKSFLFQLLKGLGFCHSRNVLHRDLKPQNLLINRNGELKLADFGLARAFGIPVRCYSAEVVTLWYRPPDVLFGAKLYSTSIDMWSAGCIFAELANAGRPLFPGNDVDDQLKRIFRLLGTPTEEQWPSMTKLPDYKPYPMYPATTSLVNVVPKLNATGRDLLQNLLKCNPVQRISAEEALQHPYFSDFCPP

[5] = system: Epidermal growth factor receptor (Homo sapiens), P00533 [L858R,T790M,C797S]; assay: Irreversible inhibiton of EGFR L858R/T790M/C797S triple mutant (unknown origin) assessed as residual enzyme activity using fluoresceine-labelled poly-GT peptide as substrate preincubated with enzyme for 3 hrs at 10XIC50 followed by 100-fold dilution and measured after 30 mins by rapid dilution assay based TR-FRET analysis; conditions: time 210.0 min
Procedure, shortened: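 It was then diluted 100-fold into Kinase Buffer A containing poly-GT substrate and 9 μM ATP. After 30 min, EDTA quench plus Eu-PY20 were added for 30 min before TR-FRET. Activity is given as % of no-inhibitor control; n = 5.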

BaF3 [6] = assay: Cytotoxicity against mouse BaF3 cells harboring EGFR L858R/T790M/C797S triple mutant assessed as inhibition of cell proliferation measured after 72 hrs by MTS assay; type: functional, cell-based; procedure, shortened: as §1
[7] = target: T1, Epidermal growth factor receptor; assay: Inhibition of EGFR L858R/T790M/C797S triple mutant (unknown origin) using fluoresceine-labelled poly-GT peptide as substrate preincubated with enzyme for 3 hrs followed by substrate and ATP addition by TR-FRET assay
[8] = target: Proto-oncogene tyrosine-protein kinase Src (Homo sapiens) (UniProt P12931); assay: Inhibition of C-terminal His-tagged human recombinant SRC expressed in baculovirus expression system at 100 nM by Z'-LYTE assay; procedure, shortened: as §2
Chain of Proto-oncogene tyrosine-protein kinase Src (Homo sapiens) (P12931 2-536 limits assumed): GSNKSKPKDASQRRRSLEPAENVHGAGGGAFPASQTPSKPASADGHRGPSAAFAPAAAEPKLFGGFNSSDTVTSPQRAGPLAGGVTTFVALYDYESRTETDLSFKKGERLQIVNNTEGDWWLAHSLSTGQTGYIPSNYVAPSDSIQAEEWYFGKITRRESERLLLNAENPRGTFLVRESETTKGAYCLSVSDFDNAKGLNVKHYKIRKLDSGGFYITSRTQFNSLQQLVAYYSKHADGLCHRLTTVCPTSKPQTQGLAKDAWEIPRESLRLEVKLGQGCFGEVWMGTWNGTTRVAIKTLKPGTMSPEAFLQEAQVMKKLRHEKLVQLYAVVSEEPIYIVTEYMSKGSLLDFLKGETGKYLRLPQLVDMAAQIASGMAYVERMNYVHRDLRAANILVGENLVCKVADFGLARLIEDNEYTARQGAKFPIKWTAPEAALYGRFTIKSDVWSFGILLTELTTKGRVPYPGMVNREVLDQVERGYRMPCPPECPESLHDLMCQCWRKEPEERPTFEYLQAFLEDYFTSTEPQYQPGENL

[9] = target: T2, Aurora kinase A (Homo sapiens) (UniProt O14965); assay: Inhibition of His-tagged human full length recombinant AURKA expressed in baculovirus expression system at 100 nM by Z'-LYTE assay; procedure, shortened: as §2
T2 sequence (whole entry): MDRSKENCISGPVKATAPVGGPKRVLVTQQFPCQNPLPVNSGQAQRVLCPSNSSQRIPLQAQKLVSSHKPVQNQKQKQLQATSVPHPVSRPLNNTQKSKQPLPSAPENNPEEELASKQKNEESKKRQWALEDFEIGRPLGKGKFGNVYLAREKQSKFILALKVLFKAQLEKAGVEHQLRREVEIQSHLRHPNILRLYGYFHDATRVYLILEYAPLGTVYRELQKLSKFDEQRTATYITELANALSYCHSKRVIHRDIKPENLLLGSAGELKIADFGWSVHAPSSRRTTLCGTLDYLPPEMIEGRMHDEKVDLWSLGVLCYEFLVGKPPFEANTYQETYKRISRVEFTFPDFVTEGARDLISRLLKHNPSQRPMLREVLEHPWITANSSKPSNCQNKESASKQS

[10] = target: Tyrosine-protein kinase Blk (Homo sapiens) (UniProt P51451); assay: Inhibition of His-tagged human full length recombinant BLK expressed in baculovirus expression system at 100 nM by Z'-LYTE assay; procedure, shortened: as §2
Chain of Tyrosine-protein kinase Blk (Homo sapiens) (P51451 2-505 limits assumed): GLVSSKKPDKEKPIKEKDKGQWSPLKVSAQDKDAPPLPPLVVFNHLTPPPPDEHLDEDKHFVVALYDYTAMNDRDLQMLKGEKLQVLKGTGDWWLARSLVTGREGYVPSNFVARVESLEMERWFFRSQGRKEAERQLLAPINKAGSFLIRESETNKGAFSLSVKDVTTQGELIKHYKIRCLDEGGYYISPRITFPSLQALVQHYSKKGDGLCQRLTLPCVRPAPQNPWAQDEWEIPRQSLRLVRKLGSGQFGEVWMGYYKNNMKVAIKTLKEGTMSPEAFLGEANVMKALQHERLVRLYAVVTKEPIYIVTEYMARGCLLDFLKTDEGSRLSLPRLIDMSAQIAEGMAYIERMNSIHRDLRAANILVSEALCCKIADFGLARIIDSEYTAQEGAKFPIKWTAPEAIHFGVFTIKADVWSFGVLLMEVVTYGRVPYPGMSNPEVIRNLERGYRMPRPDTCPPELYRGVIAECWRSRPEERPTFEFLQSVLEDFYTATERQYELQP

[11] = system: Epidermal growth factor receptor (Homo sapiens), P00533 [L858R,T790M,C797S]; assay: Ratio of IC50 for EGFR L858R/T790M/C797S triple mutant (unknown origin) using fluoresceine-labelled poly-GT peptide as substrate incubated for 1 hr to IC50 for EGFR L858R/T790M/C797S triple mutant (unknown origin) using fluoresceine-labelled poly-GT peptide as substrate preincubated with enzyme for 3 hrs followed by substrate and ATP addition
[12] = target: Cyclin-dependent kinase 2 (Homo sapiens) (UniProt P24941); assay: Inhibition of human recombinant CDK2 at 100 nM by Z'-LYTE assay; procedure, shortened: as §2
[13] = target: RAC-beta serine/threonine-protein kinase (Homo sapiens) (UniProt P31751); assay: Inhibition of His-tagged full length human recombinant AKT2 expressed in baculovirus expression system at 100 nM by Z'-LYTE assay; procedure, shortened: as §2
Chain of RAC-beta serine/threonine-protein kinase (Homo sapiens) (P31751 whole entry): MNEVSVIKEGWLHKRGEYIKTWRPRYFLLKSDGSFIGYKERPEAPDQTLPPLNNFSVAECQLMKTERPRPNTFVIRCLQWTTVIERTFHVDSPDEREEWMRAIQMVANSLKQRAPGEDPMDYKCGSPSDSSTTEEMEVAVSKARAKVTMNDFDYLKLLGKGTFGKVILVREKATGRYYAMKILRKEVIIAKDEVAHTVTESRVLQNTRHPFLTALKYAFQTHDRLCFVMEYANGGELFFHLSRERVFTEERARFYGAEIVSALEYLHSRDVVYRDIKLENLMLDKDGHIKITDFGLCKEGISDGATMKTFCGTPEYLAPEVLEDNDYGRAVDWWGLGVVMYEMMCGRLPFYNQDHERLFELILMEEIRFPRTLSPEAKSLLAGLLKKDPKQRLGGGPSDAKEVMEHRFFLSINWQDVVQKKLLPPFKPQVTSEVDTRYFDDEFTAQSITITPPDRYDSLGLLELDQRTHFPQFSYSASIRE

[14] = target: T3, AMP-activated protein kinase, AMPK (Homo sapiens) (UniProt P54646+O43741+P54619+Q9UGJ0+Q9Y478+Q13131+Q9UGI9); assay: Inhibition of human recombinant AMPK at 100 nM by Z'-LYTE assay; type: protein-complex assay; procedure, shortened: as §2
[15] = target: Cyclin-dependent kinase 2 (Homo sapiens) (UniProt P24941); assay: Inhibition of human recombinant CDK2 at 1 uM by Z'-LYTE assay; procedure, shortened: as §2
[16] = target: Fibroblast growth factor receptor 4 (Homo sapiens) (UniProt P22455); assay: Inhibition of His-tagged human recombinant FGFR4 ([…] residues) expressed in baculovirus expression system at 1 uM by Z'-LYTE assay; procedure, shortened: as §2
Chain of Fibroblast growth factor receptor 4 (Homo sapiens) (P22455 22-802 limits assumed): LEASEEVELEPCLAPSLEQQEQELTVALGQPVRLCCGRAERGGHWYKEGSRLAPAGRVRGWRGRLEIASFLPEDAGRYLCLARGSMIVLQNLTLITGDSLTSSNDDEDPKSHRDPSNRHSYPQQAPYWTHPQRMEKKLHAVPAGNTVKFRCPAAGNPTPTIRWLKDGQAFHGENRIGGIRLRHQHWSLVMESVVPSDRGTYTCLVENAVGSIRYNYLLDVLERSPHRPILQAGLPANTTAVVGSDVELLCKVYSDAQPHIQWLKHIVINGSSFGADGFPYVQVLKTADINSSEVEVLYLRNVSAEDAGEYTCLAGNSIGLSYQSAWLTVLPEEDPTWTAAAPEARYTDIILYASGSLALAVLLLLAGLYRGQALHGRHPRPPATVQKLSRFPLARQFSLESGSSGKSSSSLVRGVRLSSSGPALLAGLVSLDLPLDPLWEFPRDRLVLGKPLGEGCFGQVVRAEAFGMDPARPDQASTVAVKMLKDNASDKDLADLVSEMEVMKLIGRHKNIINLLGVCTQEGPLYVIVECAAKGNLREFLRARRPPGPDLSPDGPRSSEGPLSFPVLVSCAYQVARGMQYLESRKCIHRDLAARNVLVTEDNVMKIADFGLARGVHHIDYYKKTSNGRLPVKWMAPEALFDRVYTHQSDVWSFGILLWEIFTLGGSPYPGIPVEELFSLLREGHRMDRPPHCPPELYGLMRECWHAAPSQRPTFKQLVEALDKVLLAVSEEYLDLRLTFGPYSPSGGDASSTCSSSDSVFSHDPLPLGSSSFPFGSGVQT

[17] = system: Epidermal growth factor receptor (Homo sapiens), P00533 [L858R,T790M,C797S]; assay: Inhibition of EGFR L858R/T790M/C797S triple mutant (unknown origin) expressed in mouse Ba/F3 cells assessed as inhibition of EGF-stimulated receptor phosphorylation at 1 uM incubated for 4 hrs followed by washing with buffer solution and later incubation in drug-free medium for 2 to 8 hrs followed by EGF stimulation by western blot analysis; type: cell-based; conditions: BaF3
Procedure, shortened: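 Ba/F3 cells expressing EGFR L858R/T790M/C797S exposed to 1 μM for 4 h, washed extensively with PBS, and allowed to recover in fresh drug-free medium for 2, 4 or 8 h. Cells then stimulated with 100 ng/ml EGF for 10 min. pEGFR (Tyr1068), total EGFR and actin detected by western blot.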

[18] = target: T3, AMP-activated protein kinase, AMPK (Homo sapiens); assay: Inhibition of human recombinant AMPK at 1 uM by Z'-LYTE assay; type: protein-complex assay; procedure, shortened: as §2
[19] = target: Tyrosine-protein kinase Lck (Homo sapiens) (UniProt P06239); assay: Inhibition of human recombinant LCK at 1 uM by Z'-LYTE assay; procedure, shortened: as §2
[20] = system: Epidermal growth factor receptor (Homo sapiens), P00533 [L858R,T790M,C797S]; assay: Covalent binding affinity to recombinant EGFR L858R/T790M/C797S triple mutant (unknown origin) assessed as Lys745 sulfonylation in tryptic digested peptide IPVAIK745ELR at enzyme:compound molar concentration ratio of 1:5 incubated for 1 hr and measured following tryptic digestion by LC-HRMS analysis
Procedure, shortened: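 Recombinant triple-mutant EGFR co-incubated with inhibitor at 1:5 molar ratio for 1 h in Kinase Buffer A (50 mM HEPES pH 7.5, 10 mM MgCl2, 1 mM EGTA, 0.01% Brij-35); DMSO vehicle control. Reduced with DTT (15 min, 60°C), alkylated with iodoacetamide, trypsin-digested overnight at 37°C (1:10 trypsin:protein), C18 cleanup, analysed by LC-HRMS in ESI positive mode.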

[21] = target: Platelet-derived growth factor receptor alpha (Homo sapiens) (UniProt P16234); assay: Inhibition of GST-tagged human recombinant PDGFR alpha (550 to 1089 residues) expressed in baculovirus expression system at 1 uM by Z'-LYTE assay; procedure, shortened: as §2
Chain of Platelet-derived growth factor receptor alpha (Homo sapiens) (P16234 whole entry, the tested form may be a part): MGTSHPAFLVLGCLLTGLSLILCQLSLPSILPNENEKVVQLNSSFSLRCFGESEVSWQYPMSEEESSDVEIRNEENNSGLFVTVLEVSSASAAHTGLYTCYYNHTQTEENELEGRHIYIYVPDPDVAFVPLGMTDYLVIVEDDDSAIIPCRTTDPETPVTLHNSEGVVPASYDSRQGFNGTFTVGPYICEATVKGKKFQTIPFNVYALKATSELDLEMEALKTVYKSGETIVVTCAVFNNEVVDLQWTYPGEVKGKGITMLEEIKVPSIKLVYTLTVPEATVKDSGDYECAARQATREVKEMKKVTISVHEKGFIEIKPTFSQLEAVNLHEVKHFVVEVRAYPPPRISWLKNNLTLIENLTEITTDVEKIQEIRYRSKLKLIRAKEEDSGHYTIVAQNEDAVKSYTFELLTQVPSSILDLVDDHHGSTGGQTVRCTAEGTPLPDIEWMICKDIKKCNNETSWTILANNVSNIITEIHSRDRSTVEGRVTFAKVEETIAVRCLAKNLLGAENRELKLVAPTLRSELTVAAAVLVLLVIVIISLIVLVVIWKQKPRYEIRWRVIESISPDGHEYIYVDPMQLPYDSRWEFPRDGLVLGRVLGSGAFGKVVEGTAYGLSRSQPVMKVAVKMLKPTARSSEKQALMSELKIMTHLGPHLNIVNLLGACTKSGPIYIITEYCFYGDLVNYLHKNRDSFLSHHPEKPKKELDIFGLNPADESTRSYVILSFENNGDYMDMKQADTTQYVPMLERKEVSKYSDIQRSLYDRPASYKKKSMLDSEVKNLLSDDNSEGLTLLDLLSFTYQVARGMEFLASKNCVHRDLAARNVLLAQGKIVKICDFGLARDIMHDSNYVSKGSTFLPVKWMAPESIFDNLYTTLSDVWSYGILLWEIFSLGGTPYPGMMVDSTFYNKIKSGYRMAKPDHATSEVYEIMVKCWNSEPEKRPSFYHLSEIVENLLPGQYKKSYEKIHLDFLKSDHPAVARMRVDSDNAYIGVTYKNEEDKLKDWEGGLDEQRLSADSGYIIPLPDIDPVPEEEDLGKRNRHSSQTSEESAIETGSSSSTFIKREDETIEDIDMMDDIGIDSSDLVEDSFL

Row | Structure (SMILES) | IC50 [1] | Activity (BaF3 [2]) | inhibition [3] | inhibition [4] | Activity [5] | IC50 [7] | inhibition [8] | inhibition [9] | inhibition [10] | Ratio IC50 [11] | inhibition [12] | inhibition [13] | inhibition [14] | also measured
1 | C#CCNC(=O)c1cc(Nc2cc(C3CC3)[nH]n2)nc(N2CCN(Cc3ccc(S(=O)(=O)F)cc3)CC2)n1 | 244 nM | Active | Active | Active | < 25% | 6 nM | Active | Active | Active | 40 | Active | Active | Active | Activity (BaF3 [6]): Active
2 | COc1cc(N2CCN(C(C)=O)CC2)ccc1Nc1ncc(Cl)c(Nc2ccc(NCc3ccc(S(=O)(=O)F)cc3)cc2)n1 | 110 nM | inactive | inactive | inactive | < 25% | 1.5 nM | inactive | 30% | inactive | 70 | inactive | inactive | inactive | inhibition [15]: 100%; inhibition [16]: < 25%; inhibition [17]: inactive; IC50 (BaF3 [6]; BaF3, 72 h): 500 nM; inhibition [18]: 100%; inhibition [19]: 100%; Activity [20]: Active; inhibition [21]: < 25%
